Measurements taken from ChEMBL document CHEMBL1135578, “Rhodacyanine dyes as antimalarials. 1. Preliminary evaluation of their activity and toxicity” (J Med Chem, 2002).

How the values were obtained:
[1] = (§1) Selective toxicity- EC50 value of FM3A / EC50 value of Plasmodium falciparum; assay type: cell-based; details: mouse, FM3A cells; read-out: Toxicity ratio
How it was run: (§2)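 Ratio computed as EC50 in FM3A cells divided by EC50 against P. falciparum FCR-3.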

[2] = tested on: Plasmodium falciparum; assay: In vitro antimalarial activity against chloroquine-sensitive Plasmodium falciparum FCR3; assay type: functional, organism-based
How it was run: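 In vitro growth of chloroquine-sensitive P. falciparum FCR-3 read as EC50; some entries are given as EC70 values (% parasite growth observed) where noted.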

[3] = tested on: FM3A; assay: Cytotoxicity against mouse mammary tumor FM3A cells representing a model of host; assay type: functional, cell-based
How it was run: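 Growth of mouse mammary tumor FM3A cells, used as a host model, read as EC50; some entries are given as lower-effect ECx values (% growth observed) where noted.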

[4] = tested on: FM3A; assay: as §1; assay type: cell-based; details: mouse, fm3a; how it was run: as §2

| SMILES | selectivity ratio [1] | EC50 ([2]; Plasmodium falciparum) | EC50 ([3]; Mus musculus, FM3A) | EC50 [2] | Toxicity ratio [4] | EC50 ([3]; fm3a) |
| --- | --- | --- | --- | --- | --- | --- |
| CN(C)c1ccc2nc3ccc(N(C)C)cc3[s+]c2c1 [METHYLENE BLUE ANHYDROUS] | 65 | 17 nM | 1100 nM | – | – | – |
| CCn1c(=O)/c(=C2\Sc3ccccc3N2C)s/c1=C\c1cccc[n+]1CCCCC(=O)O | > 26 | 680 nM | > 18000 nM | – | – | – |
| COC(=O)c1ccccc1-c1c2ccc(=N)cc-2oc2cc(N)ccc12 [RHODAMINE123] | 33 | 300 nM | 10000 nM | – | – | – |
| CCn1c(=O)/c(=C2\Sc3ccccc3N2C)s/c1=C\c1cccc[n+]1CCO | > 81 | 210 nM | > 17000 nM | – | – | – |
| CCn1c(=O)/c(=C2\C=Cc3ccccc3N2C)s/c1=C\c1cccc[n+]1C | – | 240 nM | – | – | – | – |
| CN1/C(=c2\s/c(=C\c3cc[n+](C)cc3)n(Cc3ccccc3)c2=O)Sc2ccccc21 | 16 | 50 nM | 810 nM | – | – | – |
| CCn1c(=O)/c(=C2\Sc3ccccc3N2C)s/c1=C\c1cccc[n+]1CC | 210 | 70 nM | 15000 nM | – | – | – |
| CCN1C(=O)CS/C1=C\c1sc2ccccc2[n+]1CC | – | 520 nM | – | – | – | – |
| CCn1c(=O)/c(=C2\Sc3cc(C(F)(F)F)ccc3N2C)s/c1=C\c1cccc[n+]1CC | 64 | 66 nM | 4200 nM | – | – | – |
| CN1/C(=c2\s/c(=C\c3cccc[n+]3C)n(C)c2=O)Sc2ccccc21 | 84 | 45 nM | 3800 nM | – | – | – |
| CCn1c(=O)/c(=C2\Sc3ccccc3N2C)s/c1=C\c1cc[n+](C)c2ccccc12 | 87 | 7.8 nM | 680 nM | – | – | – |
| CCN1C(=O)/C(=C2\Sc3ccccc3N2C)SC1=S | – | > 28000 nM | – | – | – | – |
| CCn1c(=O)/c(=C2\Sc3ccccc3N2C)s/c1=C\c1cccc(-c2ccccc2)[n+]1C | 34 | 56 nM | 1900 nM | – | – | – |
| CN1/C(=C\c2cccc[n+]2C)Sc2ccccc21 | – | 240 nM | – | – | – | – |
| C=C[C@H]1C[N@@]2CC[C@H]1C[C@H]2[C@H](O)c1ccnc2ccc(OC)cc12 [QUININE] | 910 | – | – | – | – | – |
| C=CCn1c(=O)/c(=C2\Sc3ccccc3N2C)s/c1=C\c1cc[n+](C)cc1 | 480 | 14 nM | 6700 nM | – | – | – |

| SMILES | selectivity ratio [1] | EC50 ([2]; Plasmodium falciparum) | EC50 ([3]; Mus musculus, FM3A) | EC50 [2] | Toxicity ratio [4] | EC50 ([3]; fm3a) |
| --- | --- | --- | --- | --- | --- | --- |
| CCn1c(=O)/c(=C2\Sc3ccc4ccccc4c3N2C)s/c1=C\c1cccc[n+]1CCO | 120 | 43 nM | 5000 nM | – | – | – |
| CCn1c(=O)/c(=C2\Sc3ccccc3N2C)s/c1=C\c1ccc2ccccc2[n+]1C | 130 | 4.6 nM | 580 nM | – | – | – |
| CCn1c(=O)/c(=C2\SCCN2C)s/c1=C\c1cccc[n+]1C | > 150 | 230 nM | > 34000 nM | – | – | – |
| CCn1c(=O)/c(=C2\Sc3ccccc3N2C)s/c1=C\c1cc[n+](C)cc1 | > 430 | 56 nM | > 24000 nM | – | – | – |
| CC[n+]1ccccc1/C=c1\s/c(=C2/Sc3ccccc3N2C)c(=O)n1CCCCC(=O)O | > 11 | 1500 nM | > 17000 nM | – | – | – |
| CCn1c(=O)/c(=C2\Sc3ccccc3N2C)s/c1=C\c1cccc[n+]1C | 500 | 28 nM | 14000 nM | – | – | – |
| CC[N+]1=C(SC)S/C(=C2/Sc3ccccc3N2C)C1=O | – | 3700 nM | – | – | – | – |
| CCn1c(=O)/c(=C2\C=CC=CN2C)s/c1=C\c1cccc[n+]1C | – | 350 nM | – | – | – | – |
| C=CCn1c(=O)/c(=C2\Sc3ccccc3N2C)s/c1=C\c1cccc[n+]1C [listing 1 of 2 here] | 1000 | – | 12000 nM | 12 nM | – | – |
| CCN(CC)CCCC(C)Nc1ccnc2cc(Cl)ccc12 (stereo not given) [CHLOROQUINE] | 1800 | – | – | – | – | – |
| CCn1c(=O)/c(=C2\Sc3ccccc3N2C)s/c1=C\c1cccc[n+]1C.Cc1ccc(S(=O)(=O)[O-])cc1 | – | – | – | 23 nM | 480 | 11000 nM |
| CCn1c(=O)/c(=C2\Sc3ccccc3N2C)s/c1=C\c1cccc[n+]1C.[OH-] | – | – | – | 22 nM | 590 | 13000 nM |
| C=CCn1c(=O)/c(=C2\Sc3ccccc3N2C)s/c1=C\c1cccc[n+]1C [listing 2 of 2 here] | – | – | – | > 38 nM | – | – |
| CCn1c(=O)/c(=C2\Sc3ccccc3N2C)s/c1=C\c1cccc[n+]1C.[Cl-] | – | – | – | 26 nM | 620 | 16000 nM |
| CN1/C(=c2\s/c(=C\c3cccc[n+]3C)n(Cc3ccccc3)c2=O)Sc2ccccc21 | 26 | 31 nM | 800 nM | – | – | – |
